# Results from paper PMC10975586 (ACS Omega, 2024).
# “And” between values parts separate entries of the source, which are not always exact repeats. Equal entries are not always repeated. “Also recorded” adds a separate entry of the source. Where two headings read alike, the source gives them in different places.
# Experiments:
# jack bean (JB) urease = jack bean (JB) urease (Canavalia ensiformis, UniProt P07374); experiment: Urease inhibitory assay; format: biochemical; conditions: for inhibition at 250 µM: read-out: inhibition (%) at 0.25 mM, JB urease; for inhibition at 250 µM / inhibition (%) at 0.25 mM: 0.25 mM, mean ± SEM, n = 3–4; for urease inhibitory profile (in words) / inhibition (%) at 0.25 mM: JB urease
# JB urease enzyme = JB urease enzyme (Canavalia ensiformis, UniProt P07374); experiment: Kinetic analysis of JB urease inhibition; format: biochemical, jack bean; conditions: for Vmax: in presence of the inhibitor
# Method in brief: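 Jack bean urease (1 unit/well) in 50 mM phosphate buffer pH 7.4 is preincubated with test compound for 10 min at 37 °C. Urea is added from a 50 mM solution and the reaction runs 15 min. Phenol-alkali reagent stops it, and A630 is read after 10 min. Mode of inhibition, Km, Vmax and Ki come from double-reciprocal plots and nonlinear regression (mean ± SEM, n = 3).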
# jack bean (JB) urease, sequence (P07374 whole entry, looked up): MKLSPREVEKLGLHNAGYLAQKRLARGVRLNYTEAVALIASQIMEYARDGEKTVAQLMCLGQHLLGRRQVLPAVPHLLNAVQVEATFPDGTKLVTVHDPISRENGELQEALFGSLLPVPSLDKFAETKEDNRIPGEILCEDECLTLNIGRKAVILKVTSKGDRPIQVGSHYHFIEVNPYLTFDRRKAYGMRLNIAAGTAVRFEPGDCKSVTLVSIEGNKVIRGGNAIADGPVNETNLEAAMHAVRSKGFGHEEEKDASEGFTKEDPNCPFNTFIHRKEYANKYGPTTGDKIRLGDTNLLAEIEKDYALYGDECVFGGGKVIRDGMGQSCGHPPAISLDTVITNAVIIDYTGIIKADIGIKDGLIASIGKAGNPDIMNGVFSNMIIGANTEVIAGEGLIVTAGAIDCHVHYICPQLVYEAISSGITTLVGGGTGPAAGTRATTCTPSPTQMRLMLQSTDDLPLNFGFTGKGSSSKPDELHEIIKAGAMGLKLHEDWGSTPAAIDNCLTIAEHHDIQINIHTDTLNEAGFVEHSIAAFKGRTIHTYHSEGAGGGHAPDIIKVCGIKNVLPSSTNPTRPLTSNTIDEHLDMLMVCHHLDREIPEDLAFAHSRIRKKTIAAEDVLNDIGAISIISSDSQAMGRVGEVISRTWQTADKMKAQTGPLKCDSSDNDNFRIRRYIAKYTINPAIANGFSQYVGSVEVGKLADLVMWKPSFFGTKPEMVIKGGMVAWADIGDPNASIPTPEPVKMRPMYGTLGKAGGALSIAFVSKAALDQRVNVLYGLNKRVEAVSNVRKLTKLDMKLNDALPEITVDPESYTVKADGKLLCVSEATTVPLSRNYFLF
# JB urease enzyme, sequence (P07374 whole entry, looked up): as above
Compound,IC50 (jack bean (JB) urease),inhibition at 250 µM (jack bean (JB) urease),further results
C[C@@H]1CN(c2c(F)c(N)c3c(=O)c(C(=O)O)cn(C4CC4)c3c2F)C[C@H](C)N1 [sparfloxacin],213.9 ± 0.32 µM,57.6 ± 0.62%,
CO/N=C(\C(=O)N[C@@H]1C(=O)N2C(C(=O)O)=C(COC(C)=O)CS[C@H]12)c1csc(N)n1 [cefotaxime],27.4 ± 0.74 µM,81.9 ± 1.46%,
CC1COc2c(N3CCN(C)CC3)c(F)cc3c(=O)c(C(=O)O)cn1c23 (stereo not shown) [ofloxacin],13.2 ± 0.32 µM,83.67 ± 0.67%,Ki (JB urease enzyme): 5.43 µM; type of inhibition (JB urease enzyme; JB urease): competitive inhibition; also recorded: competitive inhibitors; Vmax (JB urease enzyme; JB urease): 86.62 µM/min
COCC1=C(C(=O)O)N2C(=O)[C@@H](NC(=O)/C(=N\OC)c3csc(N)n3)[C@H]2SC1 [cefpodoxime],23.7 ± 0.82 µM,91.3 ± 1.86%,
COc1c(N2C[C@@H]3CCCN[C@@H]3C2)c(F)cc2c(=O)c(C(=O)O)cn(C3CC3)c12 [moxifloxacin],135.3 ± 0.39 µM,75.27 ± 0.74%,urease inhibitory profile (in words) (jack bean (JB) urease): weak urease inhibitions; also recorded: weak enzyme inhibitors
C[C@H]1COc2c(N3CCN(C)CC3)c(F)cc3c(=O)c(C(=O)O)cn1c23 [levofloxacin],7.24 ± 0.29 µM,81.92 ± 0.62%,"Ki (JB urease enzyme): 4.91 µM; maximum velocity (JB urease enzyme; JB urease): 84.51 μm/min; type of inhibition (JB urease enzyme; JB urease): competitive inhibitors; Vmax (JB urease enzyme; JB urease): 84.51 µM/min; type of inhibition (JB urease enzyme; JB urease, listed as Levofloxacin): competitive inhibition"
CO/N=C(\C(=O)N[C@@H]1C(=O)N2C(C(=O)O)=CCS[C@H]12)c1csc(N)n1 [ceftizoxime],,32.41 ± 0.24%,
CC1=C(C(=O)O)N2C(=O)[C@@H](NC(=O)[C@H](N)c3ccccc3)[C@H]2SC1 [cefalexin],145.8 ± 0.37 µM,72.5 ± 0.94%,urease inhibitory profile (in words) (jack bean (JB) urease): poor inhibitory potential
CO/N=C(\C(=O)N[C@@H]1C(=O)N2C(C(=O)O)=C(CSc3nc(=O)c(=O)[nH]n3C)CS[C@H]12)c1csc(N)n1 [ceftriaxone],157.4 ± 0.42 µM,72.6 ± 0.98%,urease inhibitory profile (in words) (jack bean (JB) urease): poor inhibitory potential
CC1=C(C(=O)O)N2C(=O)[C@@H](NC(=O)[C@H](N)c3ccc(O)cc3)[C@H]2SC1 [cefadroxil],21.4 ± 0.64 µM,91.27 ± 0.85%,
C=CC1=C(C(=O)O)N2C(=O)[C@@H](NC(=O)/C(=N\OCC(=O)O)c3csc(N)n3)[C@H]2SC1 [cefixime],215.5 ± 0.76 µM,68.5 ± 1.85%,urease inhibitory profile (in words) (jack bean (JB) urease): poor inhibitory potential
NC(N)=S [thiourea],,,"type of inhibition (JB urease enzyme; JB urease): competitive; Vmax (JB urease enzyme; JB urease): 110.1 µM/min; Ki (JB urease enzyme; JB urease, inhibitory constant): 19.7 µM; inhibition (%) at 0.25 mM (jack bean (JB) urease): 98.21 ± 0.18%"
CO/N=C(\C(=O)N[C@@H]1C(=O)N2C(C(=O)O)=C(COC(N)=O)CS[C@H]12)c1ccco1 [cefuroxime],241.5 ± 0.87 µM,51.7 ± 1.56%,
O=C(O)c1cn(C2CC2)c2cc(N3CCNCC3)c(F)cc2c1=O [ciprofloxacin],134.5 ± 0.52 µM,78.3 ± 0.85%,urease inhibitory profile (in words) (jack bean (JB) urease): weak enzyme inhibitors; urease inhibitory profile (in words) (jack bean (JB) urease; listed as Ciprofloxacin): weak urease inhibitions
CC=CC1=C(C(=O)O)N2C(=O)[C@@H](NC(=O)[C@H](N)c3ccc(O)cc3)[C@H]2SC1 [cefprozil],,,inhibition (%) at 0.25 mM (jack bean (JB) urease): 42.76 ± 0.27%
CC1=C(C(=O)O)N2C(=O)[C@@H](NC(=O)[C@H](N)C3=CCC=CC3)[C@H]2SC1 [cefradine],226.8 ± 0.95 µM,54.9 ± 1.54%,
CCN1CCN(C(=O)N[C@@H](C(=O)N[C@@H]2C(=O)N3C(C(=O)O)=C(CSc4nnnn4C)CS[C@H]23)c2ccc(O)cc2)C(=O)C1=O [cefoperazone],,34.54 ± 0.26%,
CC(C)(O/N=C(\C(=O)N[C@@H]1C(=O)N2C(C(=O)[O-])=C(C[n+]3ccccc3)CS[C@H]12)c1csc(N)n1)C(=O)O [ceftazidime],123.6 ± 0.19 µM,,inhibition (%) at 0.25 mM (jack bean (JB) urease): 76.94 ± 1.57% and 49.52 ± 1.78%
CO/N=C(\C(=O)N[C@@H]1C(=O)N2C(C(=O)[O-])=C(C[N+]3(C)CCCC3)CS[C@H]12)c1csc(N)n1 [cefepime],78.65 ± 0.45 µM,73.3 ± 1.35%,
N[C@@H](C(=O)N[C@@H]1C(=O)N2C(C(=O)O)=C(Cl)CS[C@H]12)c1ccccc1 [cefaclor],62.9 ± 0.78 µM,92.4 ± 1.53%,
CO/N=C1\CN(c2nc3c(cc2F)c(=O)c(C(=O)O)cn3C2CC2)CC1CN (stereo not shown) [gemifloxacin],16.5 ± 0.85 µM,92.5 ± 1.35%,
